The text below walks through data of the RNAGym collection of RNA variant scans (doi:10.1002/anie.201605470).

B1: Osa-1-4 twister ribozyme (parent)
chain: CCGCCUAACACUGCCAAUGCCGGUCCCAAGCCCGGAUAAAAGUGGAGGGGGCGG

Variants of B1 are the subject of this data set. Kind of data set: self-cleavage, relative activity (ratio to wild type); higher = more cleavage; co-transcriptional. The method in brief: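 In vitro transcription at 37 °C for 2 h allowed the twister ribozyme to cleave itself as it was made. Its 54-nucleotide Oryza sativa template had been synthesised with 97 % wild-type base and 1 % of each other base at the 48 positions downstream of the cleavage site. A template-switching oligonucleotide was used for reverse transcription, followed by PCR amplification and deep sequencing. Whether reads carried upstream sequence set the cleavage status, and relative activity is the fraction cleaved normalised to wild type.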
In the case of CCGCCUAACAAUGCCAAUGCCGGUCCCAAGCCCGGAUAAAAGUGGAGGGGGCGA, the self-cleavage was determined as 0.62.
The result for CCGCCUAACAAUGCCAAUGCCGGUCCCAAGCCCGGAUAAAAGUGGAGGGGGCGU reads 0.71; that for CCGCCUAACAAUGCCAAUGCCGGUCCCAAGCCCGGAUAAAAGUGGAGGGGGCGC, 0.66.
The result for CCGCCUAACAAUGCCAAUGCCGGUCCCAACCCCGGAUAAAAGUGGAGGGGGCGG reads 0.03.
The result for CCGCCUAACAAUGCCAAUGCCGGUCCCAAACCCGGAUAAAAGUGGAGGGGGCGG reads 0.03; that for CCGCCUAACAAUGCCAAUGCCGGUCCCAAUCCCGGAUAAAAGUGGAGGGGGCGG, 0.03.
For CCGCCUAACAAUGCCAAUGCCGGUCCCAAGCCCGGAUAAAAGUGGAGGUGGCGG, the self-cleavage was 0.07.
The result for CCGCCUAACAAUGCCAAUGCCGGUCCCAAGCCCGGAUAAAAGUGGAGGAGGCGG reads 0.06.
Then CCGCCUAACAAUGCCAAUGCCGGUCCCAAGCCCGGAUAAAAGUGGAGGCGGCGG, with 0.06; and CCGCCUAACAGUGCCAAUGCGGGUCCCAAGCCCGGAUAAAAGUGGAGGGGGCGG, with 0.04; and CCGCCUAACAGUGCCAAUGCAGGUCCCAAGCCCGGAUAAAAGUGGAGGGGGCGG, with 0.06.
Then CCGCCUAACAAUGCCAAUGCCGGUCCCAAGCCCGGAUAAAAGUGGAGGGGUCGG, with 0.06; and CCGCCUAACAAUGCCAAUGCCGGUCCCAAGCCCGGAUAAAAGUGGAGGGGCCGG, with 0.04.
In the case of CCGCCUAACAAUGCCAAUGCCGGUCCCAAGCCCGGAUAAAAGUGGAGGGGACGG, the self-cleavage is 0.17.
Regarding CCGCCUAACAAUGCCAAUGCCGGUCCCAAGGCCGGAUAAAAGUGGAGGGGGCGG, the self-cleavage stood at 0.06.
With CCGCCUAACAAUGCCAAUGCCGGUCCCAAGUCCGGAUAAAAGUGGAGGGGGCGG, the self-cleavage came out at 0.09.
In the case of CCGCCUAACAAUGCCAAUGCCGGUCCCAAGACCGGAUAAAAGUGGAGGGGGCGG, the self-cleavage came to 0.05.
The result for CCGCCUAACAAUGCCAAUGCCGGUCCCAAGCCCGGAUAAAAGUGGAGGGGGCCG reads 0.04; that for CCGCCUAACAAUGCCAAUGCCGGUCCCAAGCCCGGAUAAAAGUGGAGGGGGCUG, 0.09.
The result for CCGCCUAACAAUGCCAAUGCCGGUCCCAAGCCCGGAUAAAAGUGGAGGGGGCAG reads 0.49; that for CCGCCUAACAAUGCCAAUCCCGGUCCCAAGCCCGGAUAAAAGUGGAGGGGGCGG, 0.04.
The result for CCGCCUAACAAUGCCAAUACCGGUCCCAAGCCCGGAUAAAAGUGGAGGGGGCGG reads 0.11; that for CCGCCUAACAAUGCCAAUUCCGGUCCCAAGCCCGGAUAAAAGUGGAGGGGGCGG, 0.06; that for CCGCCUAACAAUGCCAAUGCCGGUCCCAAGCCCGGAAAAAAGUGGAGGGGGCGG, 0.48.
Take CCGCCUAACAAUGCCAAUGCCGGUCCCAAGCCCGGACAAAAGUGGAGGGGGCGG: the self-cleavage amounted to 0.88.
The result for CCGCCUAACAAUGCCAAUGCCGGUCCCAAGCCCGGAGAAAAGUGGAGGGGGCGG reads 0.81; that for CCGCCUAACAGUGUCAAUGCCGGUCCCAAGCCCGGAUAAAAGUGGAGGGGGCGG, 0.13; that for CCGCCUAACAGUGACAAUGCCGGUCCCAAGCCCGGAUAAAAGUGGAGGGGGCGG, 0.05.
The result for CCGCCUAACAGUGGCAAUGCCGGUCCCAAGCCCGGAUAAAAGUGGAGGGGGCGG reads 0.06.
The result for CCGCCUAACAAAGCCAAUGCCGGUCCCAAGCCCGGAUAAAAGUGGAGGGGGCGG reads 0.09; that for CCGCCUAACAAGGCCAAUGCCGGUCCCAAGCCCGGAUAAAAGUGGAGGGGGCGG, 0.09; that for CCGCCUAACAACGCCAAUGCCGGUCCCAAGCCCGGAUAAAAGUGGAGGGGGCGG, 0.14.
Consider CCGCCUAAGAGUGCCAAUGCCGGUCCCAAGCCCGGAUAAAAGUGGAGGGGGCGG, for which the self-cleavage is 0.19.
The result for CCGCCUAAAAGUGCCAAUGCCGGUCCCAAGCCCGGAUAAAAGUGGAGGGGGCGG reads 0.09.
As to CCGCCUAAUAGUGCCAAUGCCGGUCCCAAGCCCGGAUAAAAGUGGAGGGGGCGG, the self-cleavage stood at 0.07.
The result for CCGCCUAACAAUGCCAAUGCCGGUCCCAAGCGCGGAUAAAAGUGGAGGGGGCGG reads 0.07; that for CCGCCUAACAAUGCCAAUGCCGGUCCCAAGCUCGGAUAAAAGUGGAGGGGGCGG, 0.06.
For the variant CCGCCUAACAAUGCCAAUGCCGGUCCCAAGCACGGAUAAAAGUGGAGGGGGCGG, the self-cleavage stood at 0.06.
In the case of CCGCCUAACAAUGCCAAUGCCGGUCCCAAGCCCGGAUAAAAGGGGAGGGGGCGG, the self-cleavage worked out at 0.56.
For CCGCCUAACAAUGCCAAUGCCGGUCCCAAGCCCGGAUAAAAGCGGAGGGGGCGG, the self-cleavage was found to be 0.1.
Then CCGCCUAACAAUGCCAAUGCCGGUCCCAAGCCCGGAUAAAAGAGGAGGGGGCGG, with 0.76; and CCGCCUAACAGUGCUAAUGCCGGUCCCAAGCCCGGAUAAAAGUGGAGGGGGCGG, with 0.08; and CCGCCUAACAGUGCGAAUGCCGGUCCCAAGCCCGGAUAAAAGUGGAGGGGGCGG, with 0.1.
Regarding CCGCCUAACAGUGCAAAUGCCGGUCCCAAGCCCGGAUAAAAGUGGAGGGGGCGG, the self-cleavage worked out at 0.09.
The result for CCGCCUAACAAUGCCAAUGCCGGUCCCAAGCCCGGAUAAAAGUAGAGGGGGCGG reads 0.19; that for CCGCCUAACAAUGCCAAUGCCGGUCCCAAGCCCGGAUAAAAGUUGAGGGGGCGG, 0.08.
Consider CCGCCUAACAAUGCCAAUGCCGGUCCCAAGCCCGGAUAAAAGUCGAGGGGGCGG, for which the self-cleavage turned out to be 0.45.
Then CCGCCUAACAAUGCCAAUGCCGGUCCCAAGCCCGGAUAAAAGUGCAGGGGGCGG, with 0.04; and CCGCCUAACAAUGCCAAUGCCGGUCCCAAGCCCGGAUAAAAGUGAAGGGGGCGG, with 0.06.
For CCGCCUAACAAUGCCAAUGCCGGUCCCAAGCCCGGAUAAAAGUGUAGGGGGCGG, the self-cleavage came to 0.06.
CCGCCUAACAAUGCCAAUGCCGGUCUCAAGCCCGGAUAAAAGUGGAGGGGGCGG: the self-cleavage stood at 0.21.
Consider CCGCCUAACAGUGCCAAUGGCGGUCCCAAGCCCGGAUAAAAGUGGAGGGGGCGG, for which the self-cleavage amounted to 0.04.
Then CCGCCUAACAGUGCCAAUGACGGUCCCAAGCCCGGAUAAAAGUGGAGGGGGCGG, with 0.4; and CCGCCUAACAGUGCCAAUGUCGGUCCCAAGCCCGGAUAAAAGUGGAGGGGGCGG, with 0.5.
The result for CCGCCUAACAAUGCCAAUGCCGGUCCCAAGCCCGGAUAAAAUUGGAGGGGGCGG reads 0.73; that for CCGCCUAACAAUGCCAAUGCCGGUCCCAAGCCCGGAUAAAAAUGGAGGGGGCGG, 0.76; that for CCGCCUAACAAUGCCAAUGCCGGUCCCAAGCCCGGAUAAAACUGGAGGGGGCGG, 0.83.
Then CCGCCUAACAAUGCCAAUGCCGGUCCUAAGCCCGGAUAAAAGUGGAGGGGGCGG, with 0.08; and CCGCCUAACAAUGCCAAUGCCGGUCCGAAGCCCGGAUAAAAGUGGAGGGGGCGG, with 0.04.
In the case of CCGCCUAACAAUGCCAAUGCCGGUCCAAAGCCCGGAUAAAAGUGGAGGGGGCGG, the self-cleavage turned out to be 0.12.
For CCGCCUAACAAUGCCAAUGCCGGGCCCAAGCCCGGAUAAAAGUGGAGGGGGCGG, the self-cleavage came out at 0.07.
The result for CCGCCUAACAAUGCCAAUGCCGGACCCAAGCCCGGAUAAAAGUGGAGGGGGCGG reads 0.05; that for CCGCCUAACAAUGCCAAUGCCGGCCCCAAGCCCGGAUAAAAGUGGAGGGGGCGG, 0.06; that for CCGCCUAACAAUGCCAAUGCCGGUCCCAAGCCCGAAUAAAAGUGGAGGGGGCGG, 0.4.
For the variant CCGCCUAACAAUGCCAAUGCCGGUCCCAAGCCCGCAUAAAAGUGGAGGGGGCGG, the self-cleavage worked out at 0.09.
With CCGCCUAACAAUGCCAAUGCCGGUCCCAAGCCCGUAUAAAAGUGGAGGGGGCGG, the self-cleavage is 0.37.
With CCGCCUAACAAUGCCAAAGCCGGUCCCAAGCCCGGAUAAAAGUGGAGGGGGCGG, the self-cleavage came to 0.67.
The result for CCGCCUAACAAUGCCAACGCCGGUCCCAAGCCCGGAUAAAAGUGGAGGGGGCGG reads 0.43; that for CCGCCUAACAAUGCCAAGGCCGGUCCCAAGCCCGGAUAAAAGUGGAGGGGGCGG, 0.64.
The result for CCGCCUAACAAUGCCAAUGCCGCUCCCAAGCCCGGAUAAAAGUGGAGGGGGCGG reads 0.03; that for CCGCCUAACAAUGCCAAUGCCGUUCCCAAGCCCGGAUAAAAGUGGAGGGGGCGG, 0.03.
Take CCGCCUAACAAUGCCAAUGCCGAUCCCAAGCCCGGAUAAAAGUGGAGGGGGCGG: the self-cleavage stood at 0.07.
CCGCCUAACAAUGCCAAUGCCGGUCCCAAGCCCGGAUAAAAGUGGAAGGGGCGG: the self-cleavage was 0.07.
Then CCGCCUAACAAUGCCAAUGCCGGUCCCAAGCCCGGAUAAAAGUGGAUGGGGCGG, with 0.06.
In the case of CCGCCUAACAAUGCCAAUGCCGGUCCCAAGCCCGGAUAAAAGUGGACGGGGCGG, the self-cleavage is 0.05.
The result for CCGCCUAACAAUGCCAAUGCCGGUCCCAAGCCCGGAUAAAAGUGGAGAGGGCGG reads 0.05.
Turning to CCGCCUAACAAUGCCAAUGCCGGUCCCAAGCCCGGAUAAAAGUGGAGUGGGCGG, the self-cleavage was found to be 0.05.
Then CCGCCUAACAAUGCCAAUGCCGGUCCCAAGCCCGGAUAAAAGUGGAGCGGGCGG, with 0.05; and CCGCCUAACAAUGCCAAUGCCCGUCCCAAGCCCGGAUAAAAGUGGAGGGGGCGG, with 0.04.
Then CCGCCUAACAAUGCCAAUGCCUGUCCCAAGCCCGGAUAAAAGUGGAGGGGGCGG, with 0.07.
Then CCGCCUAACAAUGCCAAUGCCAGUCCCAAGCCCGGAUAAAAGUGGAGGGGGCGG, with 0.24.
In the case of CCGCCUAACAAUACCAAUGCCGGUCCCAAGCCCGGAUAAAAGUGGAGGGGGCGG, the self-cleavage stood at 0.03.
The result for CCGCCUAACAAUUCCAAUGCCGGUCCCAAGCCCGGAUAAAAGUGGAGGGGGCGG reads 0.04.
Then CCGCCUAACAAUCCCAAUGCCGGUCCCAAGCCCGGAUAAAAGUGGAGGGGGCGG, with 0.03.
For the variant CCGCCUAACAAUGCCAAUGCCGGUCCCAAGCCCGGAUAAAAGUGGAGGGGGGGG, the self-cleavage amounted to 0.74.
Then CCGCCUAACAAUGCCAAUGCCGGUCCCAAGCCCGGAUAAAAGUGGAGGGGGAGG, with 0.63.
Then CCGCCUAACAAUGCCAAUGCCGGUCCCAAGCCCGGAUAAAAGUGGAGGGGGUGG, with 0.9; and CCGCCUAACAAUGCCAAUGCCGGUCCCAAGCCUGGAUAAAAGUGGAGGGGGCGG, with 0.2.
On to CCGCCUAACAAUGCCAAUGCCGGUCCCAAGCCGGGAUAAAAGUGGAGGGGGCGG, for which the self-cleavage was determined as 0.04.
Turning to CCGCCUAACAAUGCCAAUGCCGGUCCCAAGCCAGGAUAAAAGUGGAGGGGGCGG, the self-cleavage amounted to 0.06.
The result for CCGCCUAACAAUGCCAAUGCCGGUCCCAAGCCCGGAUAAAAGUGGAGGGCGCGG reads 0.57; that for CCGCCUAACAAUGCCAAUGCCGGUCCCAAGCCCGGAUAAAAGUGGAGGGAGCGG, 0.3.
Then CCGCCUAACAAUGCCAAUGCCGGUCCCAAGCCCGGAUAAAAGUGGAGGGUGCGG, with 0.77; and CCGCCUAACAAUGCCAAUGCCGGUCCCAAGCCCCGAUAAAAGUGGAGGGGGCGG, with 0.07.
For the variant CCGCCUAACAAUGCCAAUGCCGGUCCCAAGCCCAGAUAAAAGUGGAGGGGGCGG, the self-cleavage is 0.16.
As to CCGCCUAACAAUGCCAAUGCCGGUCCCAAGCCCUGAUAAAAGUGGAGGGGGCGG, the self-cleavage was found to be 0.11.
In the case of CCGCCUAACAGUGCCAAUGCCGGUCCCAAGCCCGGAUAAAAGUGGAGGGGGCGG, the self-cleavage turned out to be 0.7.
